Assay results reported in PubChem BioAssay AID463073 (The Scripps Research Institute Molecular Screening Center, 2010).
Among all 2,000 compounds or so, about 10 (0.5%) were called active.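 The calls were made as follows: active = inhibition above 30%; inactive = the rest.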 What follows is part of a selection rich in actives, with near analogues and random picks from the rest.

Target: Protein-arginine deiminase type-4 (Homo sapiens) (UniProt Q9UM07)
Test: blockers of protein arginine deiminase 4 – biochemical, fluorescence polarization, primary screen (AID 463073);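 also: 0% = PAD4 with DMSO and 100% = wells lacking PAD4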
Conditions: recombinant PAD4, RFA probe fluorescence polarization; at 5 µM; active compounds read high
Outline: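 Material – recombinant PAD4 · Amount – PAD4 at 2 µM in dispensed buffer, before additions · Medium – Ca2+-containing HEPES pH 7.6, TCEP · Doses – one dose, 5 µM final · Schedule – 30 min 25 °C preincubation, 5 h 37 °C labeling · Measured by – FP, ex 525 nm, em 598 nm · Benchmarks – wells lacking PAD4 as full-inhibition control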

Protein-arginine deiminase type-4 (Homo sapiens), sequence (Q9UM07 whole entry, looked up): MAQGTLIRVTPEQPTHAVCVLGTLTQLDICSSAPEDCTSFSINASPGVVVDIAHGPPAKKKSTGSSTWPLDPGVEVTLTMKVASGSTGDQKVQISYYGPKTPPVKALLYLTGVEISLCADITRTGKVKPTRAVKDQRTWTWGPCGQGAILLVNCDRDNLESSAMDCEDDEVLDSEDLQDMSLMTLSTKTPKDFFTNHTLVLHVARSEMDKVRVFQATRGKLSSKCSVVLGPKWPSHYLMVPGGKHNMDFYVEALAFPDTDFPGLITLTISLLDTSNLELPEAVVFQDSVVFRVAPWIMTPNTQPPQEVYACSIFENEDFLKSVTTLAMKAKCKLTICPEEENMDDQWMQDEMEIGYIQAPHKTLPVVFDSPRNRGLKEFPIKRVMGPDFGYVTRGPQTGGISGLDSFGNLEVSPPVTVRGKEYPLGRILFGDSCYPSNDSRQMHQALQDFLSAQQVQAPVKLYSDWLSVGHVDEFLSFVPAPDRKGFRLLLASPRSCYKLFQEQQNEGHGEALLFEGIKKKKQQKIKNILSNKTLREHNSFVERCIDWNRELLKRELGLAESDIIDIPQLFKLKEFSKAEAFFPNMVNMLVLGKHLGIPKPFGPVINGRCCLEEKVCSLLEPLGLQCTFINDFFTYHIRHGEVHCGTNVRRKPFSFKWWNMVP

inhibition, inactive:
COc1ccc(NC(=O)CC2C(=O)N(C)C(=S)N2Cc2ccncc2)cc1 (stereo not given) -3.53%
COC(=O)C1=C(C)N(C)C(=S)NC1c1ccc(Cl)cc1 (stereo not given) 0.42%
C=CCc1cccc2cc(C(=O)Nc3ccc(CC(=O)O)cc3)c(=O)oc12 -4.46%
CC(C)CC(NC(=O)c1cccc(Cl)c1)C(=O)O (stereo not given) -0.07%
CN(C)C(=O)C12CCC(C)(c3nc4ccccc4nc31)C2(C)C (stereo not given) 3.6%
CC(C)CN1CCN(Cc2ccc3ncccc3c2)CC1CCO (stereo not given) 5.67%
CC(=O)N1CCN(c2ccc(OC[C@H]3CO[C@](Cn4ccnc4)(c4ccc(Cl)cc4Cl)O3)cc2)CC1 6.45%
COc1ccc(CN2CCCC(C(=O)c3ccc(Cl)cc3)C2)cc1Cn1cccn1 (stereo not given) -0.23%
O=C(CSCc1ccccc1)NCCCN1CCOCC1 -0.81%
COc1ccc(NS(=O)(=O)c2ccc(N)cc2)nn1 0.73%
CN(C)CCCNc1ncnc2c1cnn2-c1ccccc1 -1.45%
COc1ccc(OC)c(S(=O)(=O)N2CCCc3ccccc32)c1 1.48%
CC1(C)Cc2nc3oc4c(NCc5ccccc5)ncnc4c3cc2CO1 1.79%
CC(=O)Oc1ccc(C2OC(=O)c3ccccc3N2C(C)=O)cc1 (stereo not given) 4.61%
C[C@]12CC[C@@H]3c4ccc(O)cc4[C@@H](O)C[C@H]3[C@@H]1CC[C@@H]2O 2.58%
CCOc1ccc2nc(N/C(N)=N/S(C)(=O)=O)nc(C)c2c1 -1.87%
Cc1ncc([N+](=O)[O-])n1CCO -2.21%
COC(=O)C1=NN(C(=O)c2cccc(Br)c2)C(O)(c2ccc(Cl)cc2)C1 (stereo not given) -1.03%
Cc1nc(C2CC(=O)OC23CCCCC3)cs1 (stereo not given) -0.47%
CSc1ccc(CN2CCN(CCC(C)C)C(CCO)C2)cc1 (stereo not given) -2.67%
CC(=O)NC1C(OCCOc2ccc(Cl)cc2Cl)OC(COC(C)=O)C(OC(C)=O)C1OC(C)=O (stereo not given) 2.94%
O=C(NCCC(c1ccccc1)c1ccco1)c1cccs1 (stereo not given) -4.26%
CCOC(=O)C1C(=O)CC(C)(O)C(C(=O)OCC)C1/C=C/c1ccccc1 (stereo not given) 0.16%
COc1ccc(NC2=C(Cl)C(=O)N(c3ccccc3)C2=O)c(OC)c1 7.44%
CCOC(=O)C1C(=O)OC(C)(C)C1C(C)C(=O)c1ccc(C)cc1 (stereo not given) -0.2%
